This is an account of results in ChEMBL document CHEMBL1821635, “Synthesis and evaluation of aliphatic-chain hydroxamates capped with osthole derivatives as histone deacetylase inhibitors” (Eur J Med Chem, 2011).

The source made the active and inactive calls. No cut-off for these calls is given here.

The term GI50 denotes the concentration that inhibits growth by half. Low readings indicate more potent growth inhibition, high ones less potent growth inhibition. Usually IC50 stands for the concentration needed to halve the response being measured. The low end stands for inhibition by little substance, the high end for a need for much substance.

Experiment [1] is described as follows: Antiproliferative activity against human Hep3B cells after 48 hrs by SRB assay. In kind it is functional, Hep 3B2. The procedure, abridged: (§1)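 Cells seeded in medium with 5% FBS; after 24 h a T0 set fixed with 10% TCA. Compound or vehicle (0.1% DMSO) added for 48 h, then fixed with 10% TCA, stained with 0.4% SRB in 1% acetic acid, bound dye solubilized in 10 mM Trizma base, absorbance at 515 nm. GI50 = concentration halving net protein increase versus control, from [1−(Tx−T0)/(C−T0)]×100%.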

The target of experiment [2] is Histone deacetylase. Put plainly: Inhibition of HDAC from human HeLa nuclear extract using Boc-Lys(Ac)-AMC as substrate incubated 30 mins before substrate addition measured after 30 mins post substrate addition by fluorescence assay. In kind it is protein assay.
Experiment [3] has as its system PC-3. Put plainly: Antiproliferative activity against human PC3 cells after 48 hrs by SRB assay. In kind it is functional. The procedure, abridged:
as §1
(In general: Sulforhodamine B stains cellular protein and so reports cell mass.)

Experiment [4] has as its system A549. Put plainly: Antiproliferative activity against human A549 cells after 48 hrs by SRB assay. In kind it is functional. An outline of the steps: as §1
Experiment [5] addresses T1, Protein deacetylase HDAC6 (Homo sapiens, UniProt Q9UBN7).
T1 sequence (Q9UBN7 whole entry): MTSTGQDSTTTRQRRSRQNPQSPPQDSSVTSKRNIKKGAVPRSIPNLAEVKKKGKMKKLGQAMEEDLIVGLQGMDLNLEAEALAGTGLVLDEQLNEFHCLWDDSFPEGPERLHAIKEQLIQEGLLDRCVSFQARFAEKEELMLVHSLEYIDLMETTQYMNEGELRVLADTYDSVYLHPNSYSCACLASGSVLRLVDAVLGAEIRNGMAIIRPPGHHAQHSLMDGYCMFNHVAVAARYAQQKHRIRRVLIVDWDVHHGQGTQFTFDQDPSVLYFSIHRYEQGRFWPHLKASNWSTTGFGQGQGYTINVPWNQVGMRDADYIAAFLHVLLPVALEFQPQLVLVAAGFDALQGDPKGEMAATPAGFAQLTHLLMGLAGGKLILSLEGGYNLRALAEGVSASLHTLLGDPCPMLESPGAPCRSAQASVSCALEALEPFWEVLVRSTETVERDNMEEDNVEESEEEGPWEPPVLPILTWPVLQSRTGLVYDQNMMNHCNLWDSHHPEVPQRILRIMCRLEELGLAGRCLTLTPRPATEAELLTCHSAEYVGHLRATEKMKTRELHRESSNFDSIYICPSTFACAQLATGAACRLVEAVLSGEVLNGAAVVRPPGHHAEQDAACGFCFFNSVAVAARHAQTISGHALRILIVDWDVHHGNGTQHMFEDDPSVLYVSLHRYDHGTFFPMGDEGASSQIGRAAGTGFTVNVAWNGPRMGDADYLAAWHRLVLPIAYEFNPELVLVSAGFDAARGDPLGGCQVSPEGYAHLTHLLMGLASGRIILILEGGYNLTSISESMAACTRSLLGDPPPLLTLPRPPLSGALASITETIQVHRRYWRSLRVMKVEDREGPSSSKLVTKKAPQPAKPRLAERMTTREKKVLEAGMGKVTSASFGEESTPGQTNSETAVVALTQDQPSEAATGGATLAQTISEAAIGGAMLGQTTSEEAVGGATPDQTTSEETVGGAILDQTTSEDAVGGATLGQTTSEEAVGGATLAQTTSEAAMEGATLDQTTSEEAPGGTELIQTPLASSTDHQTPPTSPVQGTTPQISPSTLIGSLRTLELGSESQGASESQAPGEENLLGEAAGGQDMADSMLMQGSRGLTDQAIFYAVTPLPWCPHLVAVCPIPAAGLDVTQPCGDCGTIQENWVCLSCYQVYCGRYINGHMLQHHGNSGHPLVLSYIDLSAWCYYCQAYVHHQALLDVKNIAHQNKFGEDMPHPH
Nature of the experiment: Inhibition of HDAC6 using Boc-Lys(Ac)-AMC as substrate incubated 30 mins before substrate addition measured after 30 mins post substrate addition by fluorescence assay.

In experiment [6] the target is T2, Histone deacetylase 8 (Homo sapiens, UniProt Q9BY41).
T2 sequence (Q9BY41 whole entry): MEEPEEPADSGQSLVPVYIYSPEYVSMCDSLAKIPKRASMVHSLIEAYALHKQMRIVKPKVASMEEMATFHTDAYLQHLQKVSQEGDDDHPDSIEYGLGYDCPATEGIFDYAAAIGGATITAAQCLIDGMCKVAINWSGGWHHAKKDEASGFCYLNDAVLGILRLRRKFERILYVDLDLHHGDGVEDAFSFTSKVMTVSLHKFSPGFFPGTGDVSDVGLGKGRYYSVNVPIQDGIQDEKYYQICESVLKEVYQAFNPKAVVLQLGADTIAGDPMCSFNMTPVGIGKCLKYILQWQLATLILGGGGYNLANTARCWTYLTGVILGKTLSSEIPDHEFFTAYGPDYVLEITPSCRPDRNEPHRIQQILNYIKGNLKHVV
Put plainly: Inhibition of human HDAC8 using Boc-Lys(TFA)-AMC as substrate incubated 30 mins before substrate addition measured after 30 mins post substrate addition by fluorescence assay.

For experiment [7], the target named is T3, Histone deacetylase (Homo sapiens) (UniProt Q13547+O15379+Q9UBN7+Q92769+Q9UQL6+Q8WUI4+Q9BY41+Q96DB2+P56524+Q9UKV0+Q969S8). Put plainly: Inhibition of HDAC in human prostate cancer cells assessed as induction of hyperacetylation of alpha-tubulin after 16 hrs by SDS-PAGE and Western blot analysis. To be noted: Cancer cell lines. It counts as cell-based. The procedure, abridged:
(§2)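 Cells exposed to inhibitor at […] for 16 h. Whole-cell lysates made in ice-cold Tris pH 7.4 buffer with Triton X-100, protease and phosphatase inhibitors, run on 13% SDS-PAGE gels. Western blot for acetylated histone H3 (polyclonal) or acetylated alpha-tubulin (monoclonal), beta-actin as loading control, HRP secondary, ECL detection.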
(In general: Immunoblotting shows a protein as a band on a membrane.)

Experiment [8] concerns the target Histone deacetylase 1 (Homo sapiens, UniProt Q13547). Nature of the experiment: Inhibition of HDAC1 using KI-177 as substrate incubated 30 mins before substrate addition measured after 30 mins post substrate addition by fluorescence assay.
Experiment [9] deals with Histone deacetylase 4 (Homo sapiens, UniProt P56524). Nature of the experiment: Inhibition of HDAC4 using Boc-Lys(TFA)-AMC as substrate incubated 30 mins before substrate addition measured after 30 mins post substrate addition by fluorescence assay.
Experiment [10] deals with T3, Histone deacetylase (Homo sapiens). Nature of the experiment: Inhibition of HDAC in human prostate cancer cells assessed as induction of hyperacetylation of histone H3 after 16 hrs by SDS-PAGE and Western blot analysis. To be noted: Cancer cell lines. It counts as cell-based. The procedure, abridged: as §2

Histone deacetylase 4, sequence (P56524 whole entry): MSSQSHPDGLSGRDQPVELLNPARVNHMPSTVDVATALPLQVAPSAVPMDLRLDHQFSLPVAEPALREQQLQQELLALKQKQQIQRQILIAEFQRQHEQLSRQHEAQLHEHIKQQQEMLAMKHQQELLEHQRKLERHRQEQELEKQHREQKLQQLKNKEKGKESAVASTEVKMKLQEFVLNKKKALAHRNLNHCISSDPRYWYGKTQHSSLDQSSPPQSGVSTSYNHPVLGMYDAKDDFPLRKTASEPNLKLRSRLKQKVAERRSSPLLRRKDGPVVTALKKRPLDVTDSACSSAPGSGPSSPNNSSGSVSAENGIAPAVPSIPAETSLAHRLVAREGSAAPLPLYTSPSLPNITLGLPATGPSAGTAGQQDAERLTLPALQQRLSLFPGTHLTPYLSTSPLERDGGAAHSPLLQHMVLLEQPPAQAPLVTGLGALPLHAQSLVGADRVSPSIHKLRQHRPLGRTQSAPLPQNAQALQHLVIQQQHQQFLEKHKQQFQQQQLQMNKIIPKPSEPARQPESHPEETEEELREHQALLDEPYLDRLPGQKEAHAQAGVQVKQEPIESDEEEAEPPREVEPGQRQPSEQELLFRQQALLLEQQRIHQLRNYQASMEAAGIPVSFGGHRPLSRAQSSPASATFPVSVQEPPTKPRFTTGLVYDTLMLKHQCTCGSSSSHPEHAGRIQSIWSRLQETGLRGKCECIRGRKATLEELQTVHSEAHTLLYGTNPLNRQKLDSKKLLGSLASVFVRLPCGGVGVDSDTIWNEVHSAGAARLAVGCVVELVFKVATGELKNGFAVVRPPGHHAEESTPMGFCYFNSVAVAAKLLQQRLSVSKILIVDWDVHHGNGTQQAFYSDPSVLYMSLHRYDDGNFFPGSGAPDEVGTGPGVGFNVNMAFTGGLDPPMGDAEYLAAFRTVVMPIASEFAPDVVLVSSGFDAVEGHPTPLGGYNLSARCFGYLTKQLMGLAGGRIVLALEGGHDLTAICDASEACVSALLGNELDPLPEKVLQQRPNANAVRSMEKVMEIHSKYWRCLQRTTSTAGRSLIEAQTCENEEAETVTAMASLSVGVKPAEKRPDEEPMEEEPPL
Histone deacetylase 1, sequence (Q13547 whole entry): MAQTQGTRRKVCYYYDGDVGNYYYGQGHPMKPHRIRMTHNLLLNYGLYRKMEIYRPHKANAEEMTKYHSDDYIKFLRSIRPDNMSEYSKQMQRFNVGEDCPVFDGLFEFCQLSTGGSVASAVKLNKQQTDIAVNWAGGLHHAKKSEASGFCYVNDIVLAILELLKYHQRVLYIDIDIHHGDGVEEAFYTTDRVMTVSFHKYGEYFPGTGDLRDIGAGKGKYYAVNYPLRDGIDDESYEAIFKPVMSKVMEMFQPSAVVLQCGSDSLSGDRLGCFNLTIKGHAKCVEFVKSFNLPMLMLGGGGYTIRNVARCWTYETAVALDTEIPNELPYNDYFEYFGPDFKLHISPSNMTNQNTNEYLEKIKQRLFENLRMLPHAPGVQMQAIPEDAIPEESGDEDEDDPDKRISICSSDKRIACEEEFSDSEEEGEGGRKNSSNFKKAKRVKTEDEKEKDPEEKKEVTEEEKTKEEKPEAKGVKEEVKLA

Regarding `CC(C)CCc1c(OCCCCCCCC(=O)NO)ccc2c1OC(=O)CC2`, the GI50 in experiment [1] (Homo sapiens, Hep3B, 48 h) was greater than 30 µM; in experiment [3] (Homo sapiens, PC-3, 48 h) it was greater than 30 µM; in experiment [4] (Homo sapiens, A549, 48 h), greater than 30 µM. This molecule also displayed an IC50 in [2] of 0.1117 µM.

For `CC(C)CCc1c(OCCCCCCCC(=O)NO)ccc2ccc(=O)oc12`, the GI50 in experiment [1] (Homo sapiens, Hep3B, 48 h) came out at 3.58 µM; in experiment [4] (Homo sapiens, A549, 48 h) it was 2.19 µM. Besides, in [2], the IC50 was 0.039 µM.

As to `CC(C)CCc1c(OCCCCCC(=O)NO)ccc(CCC(=O)NO)c1O`, the GI50 in [1] (Homo sapiens, Hep3B, 48 h) is 1.98 µM; in [3] (Homo sapiens, PC-3, 48 h) it was 2.52 µM; in experiment [4] (Homo sapiens, A549, 48 h), 5.41 µM. For the same molecule, in experiment [2], the IC50 stood at 0.2099 µM.

Regarding `CC(C)CCc1c(OCCCCCCC(=O)NO)ccc2ccc(=O)oc12`, the 50% growth inhibitory concentration (GI50) was determined as 0.75 µM in experiment [1] (Homo sapiens, Hep3B, 48 h) and 0.66 µM in experiment [4] (Homo sapiens, A549, 48 h). Also, the IC50 in experiment [5] was 0.0152 µM; in [6] it was 0.553 µM; in [2] it was 0.0222 µM; in experiment [8], 0.0323 µM; in experiment [9], greater than 10 µM. Besides, the inhibition result in experiment [7] and in experiment [10] was “Dose-dependent effect” throughout.

As for `CC(C)CCc1c(OCCCCCCC(=O)NO)ccc(CCC(=O)NO)c1O`, the GI50 in experiment [1] (Homo sapiens, Hep3B, 48 h) came out at 4.72 µM; in experiment [3] (Homo sapiens, PC-3, 48 h), 4.73 µM; in experiment [4] (Homo sapiens, A549, 48 h), 6.16 µM. In addition, the IC50 in experiment [5] was 0.0159 µM; in [6] it was 0.268 µM; in experiment [2] it was 0.0246 µM; in experiment [8], 0.0429 µM; in experiment [9] it was greater than 10 µM. Further, the inhibition result in experiment [7] and in experiment [10] was “inactive” each time.

For the molecule `O=C(CCCCCCC(=O)Nc1ccccc1)NO` [VORINOSTAT], the GI50 turned out to be 1.21 µM in experiment [1], 1.02 µM in experiment [3] and 0.79 µM in [4].

In the case of `CC(C)CCc1c(OCCCCC(=O)NO)ccc2c1OC(=O)CC2`, the GI50 in experiment [1] (Homo sapiens, Hep3B, 48 h) was greater than 30 µM; in experiment [3] (Homo sapiens, PC-3, 48 h), greater than 30 µM; in experiment [4] (Homo sapiens, A549, 48 h) it was greater than 30 µM. The molecule further returned a half-inhibitory concentration (IC50) in [2] of 0.7116 µM.

`CC(C)CCc1c(OCCCCCCC(=O)NO)ccc2c1OC(=O)CC2`: the GI50 in [1] (Homo sapiens, Hep3B, 48 h) was greater than 30 µM; in [3] (Homo sapiens, PC-3, 48 h) it was greater than 30 µM; in experiment [4] (Homo sapiens, A549, 48 h) it was greater than 30 µM. Besides, the IC50 in experiment [5] was 0.04 µM; in [6], 1.08 µM; in [2] it was 0.0237 µM; in experiment [8], 0.0527 µM; in experiment [9], greater than 10 µM.

Regarding `CC(C)CCc1c(OCCCCCC(=O)NO)ccc2ccc(=O)oc12`, the GI50 is 0.8 µM in experiment [1] (Homo sapiens, Hep3B, 48 h) and 0.87 µM in experiment [4] (Homo sapiens, A549, 48 h). The IC50 in experiment [2] came to 0.1282 µM.

Take `CC(C)CCc1c(OCCCCC(=O)NO)ccc(CCC(=O)NO)c1O`: the GI50 was found to be 14.1 µM in [1] (Homo sapiens, Hep3B, 48 h); 14.4 µM in experiment [3] (Homo sapiens, PC-3, 48 h); 10 µM in [4] (Homo sapiens, A549, 48 h). The IC50 in experiment [2] turned out to be 0.4263 µM.

On to `CC(C)CCc1c(OCCCCCCCC(=O)NO)ccc(CCC(=O)NO)c1O`, for which the GI50 in [1] (Homo sapiens, Hep3B, 48 h) is 1.27 µM; in [3] (Homo sapiens, PC-3, 48 h), 1.73 µM; in experiment [4] (Homo sapiens, A549, 48 h), 2.67 µM. In addition, the IC50 in experiment [5] is 0.0142 µM; in experiment [6], 0.279 µM; in experiment [2], 0.0289 µM; in experiment [8], 0.0415 µM; in experiment [9], greater than 10 µM.

For the molecule `CC(C)CCc1c(OCCCCC(=O)NO)ccc2ccc(=O)oc12`, the concentration for 50% growth inhibition (GI50) in experiment [1] (Homo sapiens, Hep3B, 48 h) was determined as 1.31 µM; in experiment [3] (Homo sapiens, PC-3, 48 h), 1.94 µM; in experiment [4] (Homo sapiens, A549, 48 h), 2.76 µM. The IC50 in experiment [2] was determined as 0.5232 µM.

`CC(C)CCc1c(OCCCCCC(=O)NO)ccc2c1OC(=O)CC2`: the GI50 in experiment [1] (Homo sapiens, Hep3B, 48 h) is greater than 30 µM; in experiment [3] (Homo sapiens, PC-3, 48 h), greater than 30 µM; in [4] (Homo sapiens, A549, 48 h) it was greater than 30 µM. This molecule registered an IC50 in experiment [2] of 0.4255 µM.
